PKA-R2B activ: activates the human PKA-R2B holoenzyme complex. activation, % at 11.4 µM. PKA-R2B holoenzyme dissociation, Cy5-IP20 fluorescence polarization; R2B truncated from residue 108, S112A mutant; 0% DMSO only, 100% 113 µM cGMP. hit rate 0.079% among 340,000;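 active means activation above a cutoff set at the mean over all compounds plus 3 SD, cut at about 18% in these data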;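 further: higher means more holoenzyme dissociation and a rise in polarization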
S100A4 inh HTS: S100A4-myosin IIA interaction inhibition | P26447 | S100A4/TAMRA-MyoIIA peptide fluorescence polarization | inhibition, % at 10.7 µM | hit rate 0.14% among 360,000;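 active means mean inhibition of at least 70% across replicates, with every replicate also reaching that level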
Target sequence (P26447 whole entry, looked up): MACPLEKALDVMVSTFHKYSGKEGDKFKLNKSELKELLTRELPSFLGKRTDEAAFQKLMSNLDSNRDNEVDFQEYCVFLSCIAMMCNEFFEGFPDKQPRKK
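Compound dosing: one dose per compound; test system: human S100A4 monomer with TAMRA-labelled myosin IIA peptide; probe or stimulus: TAMRA-labelled myosin IIA heavy-chain peptide probe, 5 nM; medium: HEPES buffer with Ca2+, pH 7.2; schedule: 5 min incubation before reading; benchmarks: neutral control DMSO, positive control TFP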
PKA-R1A act: PKA-R1A complex activation | P00514+P68181 | PKA-R1A dissociation, Cy5-IP20 fluorescence polarization; scaled: DMSO 0%, 113 µM cGMP 100% | activation, % at 11.4 µM | hit rate 0.083% among 340,000;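 active means percent activation above the mean of all tested compounds plus 3 SD, cut at about 19% in these data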;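 further: higher means more PKAc released from R1A so a rise in polarization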
SIRT5 inh: sirtuin-5 (human) deacylase inhibition | Q9NXA8 | hit rate 1.1% among 330,000 | inhibition, % at 15 µM | Purified SirT5, succinyl-peptide AMC, trypsin-coupled fluorescence; in the data active means inhibition above about 15%
Target sequence (Q9NXA8 whole entry, looked up): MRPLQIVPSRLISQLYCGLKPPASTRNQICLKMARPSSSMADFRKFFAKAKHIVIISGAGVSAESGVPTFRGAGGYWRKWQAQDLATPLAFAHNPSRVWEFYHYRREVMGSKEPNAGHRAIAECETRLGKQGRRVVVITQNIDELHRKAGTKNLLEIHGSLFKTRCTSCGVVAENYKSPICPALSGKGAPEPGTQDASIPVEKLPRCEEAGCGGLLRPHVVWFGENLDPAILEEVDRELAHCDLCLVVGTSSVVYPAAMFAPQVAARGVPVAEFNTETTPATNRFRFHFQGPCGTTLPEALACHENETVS
CRFR2-BP antag: antagonists of CRF-binding protein/CRF-R2 receptor complex | inhibition, % at 11.8 µM | hit rate 0.59% among 350,000 | AID 588475 | HEK293 CRF-R2/CRF-BP, CRF-induced calcium fluorescence;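 active means inhibition of the ligand-induced calcium signal above about 50% at the single tested concentration, limit read from the data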
* hit, by the source's call. Shown are actives, neighbours in structure and some others; about 1.5% of the full set was active somewhere.

For Cc1ccccc1COc1ccc(/C(O)=C2/C(=O)C(=O)N(CCCn3ccnc3)C2c2ccco2)cc1 (stereo not drawn) the results were PKA-R2B activ -4, PKA-R1A act -13 and CRFR2-BP antag 54*.
`CC(C)CC#Cc1ccc([C@H]2[C@H](CO)N3CCCCN(C(=O)Nc4ccccc4)C[C@@H]23)cc1` gave SIRT5 inh -3.
`CC(C)CC#Cc1ccc([C@H]2[C@H](CO)N3C(=O)CN(C(=O)NC4CCCC4)C[C@@H]23)cc1` gave S100A4 inh HTS 29 and SIRT5 inh 9.
For O=C(Cn1nc(Cl)nc1Cl)Nc1ccccc1 the results were PKA-R2B activ -10, PKA-R1A act -9 and CRFR2-BP antag 61*.
`CCN1CCN(C(=O)c2ccc3c(c2)N(Cc2ccc(C)cc2)CCS3)CC1` gave PKA-R2B activ -5, S100A4 inh HTS -4, PKA-R1A act 2, SIRT5 inh -3 and CRFR2-BP antag -13.
For O=C(CSCc1ccccc1Br)NNC(=S)NCc1ccco1 the results were PKA-R2B activ 4, S100A4 inh HTS -2, PKA-R1A act -7, SIRT5 inh 1 and CRFR2-BP antag 77*.
For C[C@@H]1CN([C@@H](C)CO)C(=O)c2cc(NC(=O)Nc3ccc4c(c3)OCO4)ccc2O[C@@H]1CN(C)C(=O)Nc1ccc(C(F)(F)F)cc1 the results were S100A4 inh HTS 0 and SIRT5 inh 16*.
For COc1cccc(-c2cnc3c(c2)C(=O)N([C@H](C)CO)C[C@H](C)[C@H](CN(C)C(=O)NC2CCCCC2)O3)c1 the results were S100A4 inh HTS 4 and SIRT5 inh -5.
For COc1ccc(OC)c(NC(=O)CSc2nnc(CNC(=O)c3cccs3)o2)c1 the results were PKA-R2B activ -7, S100A4 inh HTS 0, PKA-R1A act -13, SIRT5 inh 21* and CRFR2-BP antag 4.
For C[C@@H]1CN([C@@H](C)CO)C(=O)Cc2cc(NC(=O)Cc3cn(C)c4ccccc34)ccc2O[C@@H]1CN(C)C(=O)NC1CCCCC1 the results were S100A4 inh HTS 2 and SIRT5 inh -6.
Screening COC(=O)c1c(-c2ccc(OC)cc2)oc2ccc(-c3cc(OC)c(OC)c(OC)c3)cc12 returned PKA-R2B activ 0, S100A4 inh HTS 0, PKA-R1A act -11, SIRT5 inh 23* and CRFR2-BP antag 10.
`COc1ccccc1CNC(=O)CCc1nnc2ccc(NCCCN3CCCC3=O)nn12` gave PKA-R2B activ 1, S100A4 inh HTS 2, PKA-R1A act -3, SIRT5 inh -3 and CRFR2-BP antag 99*.
`O=C(C[C@@H]1CC[C@@H](NC(=O)Nc2ccc3c(c2)OCO3)[C@@H](CO)O1)NCc1ccc2c(c1)OCO2` gave S100A4 inh HTS -7 and SIRT5 inh -3.
`Cc1cc(C)n(C(=O)c2cccc([N+](=O)[O-])c2C)n1` gave PKA-R2B activ 6, S100A4 inh HTS -2, PKA-R1A act 4, SIRT5 inh 34* and CRFR2-BP antag 17.
Screening CC(C)(C)NC(=O)CSc1nc2cccnc2n1C1CCCCC1 returned PKA-R2B activ -2, S100A4 inh HTS -12, PKA-R1A act -1, SIRT5 inh 20* and CRFR2-BP antag 1.
`COc1ccc(C)cc1-n1nnnc1SCC(=O)c1ccc2c(c1)OCCO2` gave PKA-R2B activ -19, PKA-R1A act 3 and CRFR2-BP antag -13.
For O=C(O)/C=C/C(=O)Nc1ccc(C2(c3ccc(NC(=O)/C=C/C(=O)O)cc3)c3ccccc3-c3ccccc32)cc1 the results were PKA-R2B activ -7, S100A4 inh HTS -8, PKA-R1A act -1, SIRT5 inh 16* and CRFR2-BP antag 2.
For COc1c(F)c(F)c(C(=O)O)c(Nc2cccc(C)c2)c1F the results were S100A4 inh HTS -3 and CRFR2-BP antag 21.
`C[C@@H]1CN([C@H](C)CO)C(=O)c2cccc(NC(=O)CCCCCC(=O)Nc3ccccc3N)c2O[C@H]1CN(C)Cc1ccc(-c2ccccc2)cc1` gave S100A4 inh HTS -5 and SIRT5 inh 17*.
`O=C(CC1CC1)N[C@@H]1CC[C@@H](CCNS(=O)(=O)c2ccc(Cl)cc2)O[C@H]1CO` gave S100A4 inh HTS 8 and SIRT5 inh -1.
`O=C(Nc1cccnc1Cl)c1ccc(=O)oc1` gave PKA-R2B activ -2, S100A4 inh HTS -35, PKA-R1A act 3, SIRT5 inh 44* and CRFR2-BP antag 6.
`Fc1ccccc1CSc1nnnn1-c1ccc2c(c1)OCO2` gave PKA-R2B activ -14, PKA-R1A act 0 and CRFR2-BP antag 57*.
`CCCc1cn(CC[C@@H]2CC[C@H](NC(=O)C3CCCC3)[C@@H](CO)O2)nn1` gave S100A4 inh HTS 32 and SIRT5 inh 13.
COc1cccc(Nc2nc(CN3CCOCC3)nc3sc4c(c23)CCCC4)c1 was read as PKA-R2B activ 2, S100A4 inh HTS 1, PKA-R1A act 1, SIRT5 inh 22* and CRFR2-BP antag -26.
CC(C(=O)NCCN1CCOCC1)(c1ccccc1)c1ccccc1 was read as PKA-R2B activ 3, S100A4 inh HTS 3, PKA-R1A act 3, SIRT5 inh -3 and CRFR2-BP antag 81*.
`Cc1ccccc1-c1ccc([C@@H]2[C@H](CO)N3CCCCN(C(=O)Nc4ccccc4)C[C@@H]23)cc1` gave S100A4 inh HTS 1 and SIRT5 inh 2.
`COc1ccc(Cl)cc1NC(=O)CN(C)CC(=O)Nc1cc(OC)c(OC)c(OC)c1` gave PKA-R2B activ -8, S100A4 inh HTS 2, PKA-R1A act -12, SIRT5 inh 15* and CRFR2-BP antag -6.
Screening CC(C)C1Nc2ccc(C(=O)O)cc2C2C=CCC21 (stereo not drawn) returned PKA-R2B activ 4, S100A4 inh HTS -15, PKA-R1A act 4, SIRT5 inh 23* and CRFR2-BP antag -13.
For C=CCNC(=S)NNC(=O)c1ccc(OCCC)cc1 the results were PKA-R2B activ -6, PKA-R1A act 3 and CRFR2-BP antag 18.

Screening data as filed in PubChem BioAssay.
